According to ChEMBL document CHEMBL1833940, “Discovery of 3-(2,6-dichloro-3,5-dimethoxy-phenyl)-1-{6-[4-(4-ethyl-piperazin-1-yl)-phenylamino]-pyrimidin-4-yl}-1-methyl-urea (NVP-BGJ398), a potent and selective inhibitor of the fibroblast growth factor receptor family of receptor tyrosine kinase” (J Med Chem, 2011):
The source made the active and inactive calls. The rule behind the calls is not given here.

Experiments:
[1] = molecular target: Tyrosine-protein kinase Lyn (Homo sapiens, UniProt P07948); experiment: Inhibition of recombinant LYN kinase
Tyrosine-protein kinase Lyn, sequence (P07948 whole entry): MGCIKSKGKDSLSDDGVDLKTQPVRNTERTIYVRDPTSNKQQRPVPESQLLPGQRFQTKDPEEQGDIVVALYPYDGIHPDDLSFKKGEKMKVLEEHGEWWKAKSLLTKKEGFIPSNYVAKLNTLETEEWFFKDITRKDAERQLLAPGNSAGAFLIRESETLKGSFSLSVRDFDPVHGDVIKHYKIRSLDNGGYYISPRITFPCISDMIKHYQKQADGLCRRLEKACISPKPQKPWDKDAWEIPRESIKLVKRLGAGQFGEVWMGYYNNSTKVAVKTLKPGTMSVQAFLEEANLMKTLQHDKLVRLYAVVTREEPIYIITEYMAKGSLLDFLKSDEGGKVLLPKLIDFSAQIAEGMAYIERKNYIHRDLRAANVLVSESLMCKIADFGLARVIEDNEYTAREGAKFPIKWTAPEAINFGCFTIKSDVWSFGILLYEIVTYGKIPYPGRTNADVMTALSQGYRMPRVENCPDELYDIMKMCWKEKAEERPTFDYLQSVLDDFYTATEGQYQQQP
How it was run: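 Purified recombinant kinases under optimized conditions, with peptide substrates and ATP at each kinase's Km. Phosphorylation was read out by microfluidic mobility shift, and IC50 values were obtained.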

[2] = molecular target: Tyrosine-protein kinase Yes (Homo sapiens, UniProt P07947); experiment: Inhibition of recombinant YES kinase
Tyrosine-protein kinase Yes, sequence (P07947 whole entry): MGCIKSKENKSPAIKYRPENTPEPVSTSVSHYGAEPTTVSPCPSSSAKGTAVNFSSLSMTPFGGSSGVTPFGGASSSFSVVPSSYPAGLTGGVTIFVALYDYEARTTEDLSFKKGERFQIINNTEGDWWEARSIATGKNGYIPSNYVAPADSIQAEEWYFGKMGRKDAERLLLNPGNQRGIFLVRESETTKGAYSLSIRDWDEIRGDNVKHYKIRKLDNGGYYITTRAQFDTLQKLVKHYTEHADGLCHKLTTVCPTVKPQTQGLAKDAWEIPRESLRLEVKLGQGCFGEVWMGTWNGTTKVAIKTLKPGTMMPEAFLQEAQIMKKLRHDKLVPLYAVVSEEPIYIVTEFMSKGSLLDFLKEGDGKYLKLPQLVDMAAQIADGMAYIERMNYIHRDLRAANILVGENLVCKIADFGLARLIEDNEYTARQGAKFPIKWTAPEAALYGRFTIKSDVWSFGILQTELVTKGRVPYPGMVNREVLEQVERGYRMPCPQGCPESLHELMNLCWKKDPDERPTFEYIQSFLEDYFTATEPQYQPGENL
How it was run: (§1)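 Purified recombinant kinases under optimized conditions with peptide substrates. ATP was set at each kinase's Km. Phosphorylation was read by microfluidic mobility-shift separation of substrate and product; IC50 determined.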

[3] = Half life in tumor of RT112/luc1 cells implanted in athymic nude mouse at 5 mg/kg, iv by LC/MS/MS analysis; assay type: ADME, organism-based, Neoplasm; design: dose 5 mg/kg, route intravenous
How it was run: (§2)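 Female athymic nude mice carried subcutaneous RT112/luc1 tumors (5×10^6 cells, 50% Matrigel; about 300–400 mm3). Dosing was either 5 mg/kg iv by tail vein in NMP/PEG200 (1:9) or 20 mg/kg oral suspension in PEG300/D5W (2:1). Groups of mice (n = 4) were sacrificed at 0.083–24 h. Plasma and tumor levels were measured by LC-MS/MS (LOQ 5 ng/mL, 10 ng/g).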

[4] = Half life in plasma of RT112/luc1 cells implanted athymic nude mouse at 20 mg/kg, po by LC/MS/MS analysis; assay type: ADME, organism-based; design: dose 20 mg/kg, route oral
How it was run: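 Female athymic nude mice carried subcutaneous RT112/luc1 tumors (5 × 10^6 cells in HBSS with 50% Matrigel, right flank; about 300–400 mm3). Dosed by oral gavage at 20 mg/kg as a suspension in PEG300/D5W (2:1, v/v). Groups (n = 4) were sacrificed at 0.083–24 h.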

Plasma = experiment: Dose normalized AUC in plasma of RT112/luc1 cells implanted athymic nude mouse at 20 mg/kg, po by LC/MS/MS analysis; assay type: ADME, organism-based; design: dose 20 mg/kg, route oral; conditions: in vivo; how it was run: as §2
[5] = Cmax in Wistar rat at 5 mg/kg, iv after 5 mins by LC-MS/MS analysis; assay type: ADME, organism-based; design: dose 5 mg/kg, route intravenous; conditions: in vivo
How it was run: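 Female Wistar rats received either an iv femoral-vein dose of 5 mg/kg in NMP/PEG200 (1:9) or an oral dose of monophosphate salt at 10 mg/kg (free base) in acetate buffer pH 4.6/PEG300. Plasma was sampled by sublingual bleeding at 0.083–24 h (n = 4 staggered, or n = 3–4 serial). Plasma levels were measured by LC-MS/MS (LOQ 10 ng/mL).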

[6] = Apparent terminal half life in Wistar rat at 5 mg/kg, iv by LC-MS/MS analysis; assay type: ADME, organism-based; design: dose 5 mg/kg, route intravenous; conditions: in vivo, read-out: t1/2 lambda z (converted)
How it was run: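 Female Wistar rats. IV: 5 mg/kg into the femoral vein as a solution in NMP/PEG200 (1:9, v/v). Oral: monophosphate salt at 10 mg/kg (free base equivalents) as a solution in acetic acid–acetate buffer pH 4.6/PEG300. Plasma was taken by sublingual bleeding at 0.083–24 h, from staggered groups (n = 4) or one sequentially bled group. Assayed by LC-MS/MS (LOQ 10 ng/mL); noncompartmental analysis.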

RT-112 = experiment: Antiproliferative activity against human RT112 cells overexpressing wild type FGFR3 after 72 hrs; assay type: functional, cell-based; conditions: RT-112, 72 h
How it was run: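 Bladder cancer lines from ATCC or DSMZ were seeded in 96-well plates (RT4, RT112 at 8500 cells/well; others at 5000 cells/well) in growth medium. Compound dilutions or DMSO were added 24 h later and incubated 72 h. Cells were fixed with glutaraldehyde, stained with 0.05% methylene blue and eluted with 3% HCl, then OD650 nm was read.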

[7] = molecular target: MAP kinase-interacting serine/threonine-protein kinase 1 (Homo sapiens, UniProt Q9BUB5); experiment: Inhibition of recombinant MNK1; how it was run: as §1
MAP kinase-interacting serine/threonine-protein kinase 1, sequence (Q9BUB5 whole entry, canonical isoform): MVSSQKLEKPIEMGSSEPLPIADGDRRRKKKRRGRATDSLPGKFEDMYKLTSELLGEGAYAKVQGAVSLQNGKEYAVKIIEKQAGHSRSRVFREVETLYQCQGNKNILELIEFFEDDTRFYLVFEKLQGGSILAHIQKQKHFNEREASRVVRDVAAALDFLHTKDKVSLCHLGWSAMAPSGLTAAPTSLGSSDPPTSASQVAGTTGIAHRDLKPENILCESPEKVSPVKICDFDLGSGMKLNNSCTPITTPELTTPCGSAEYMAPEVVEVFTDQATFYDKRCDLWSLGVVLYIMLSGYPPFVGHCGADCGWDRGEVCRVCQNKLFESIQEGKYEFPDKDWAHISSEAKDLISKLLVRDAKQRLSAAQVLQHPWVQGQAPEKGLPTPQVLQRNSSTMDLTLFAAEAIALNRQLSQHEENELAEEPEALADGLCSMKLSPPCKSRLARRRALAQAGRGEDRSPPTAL

[8] = molecular target: Casein kinase I isoform gamma-3 (Homo sapiens, UniProt Q9Y6M4); experiment: Inhibition of recombinant CK1-gamma3; how it was run: as §1
Casein kinase I isoform gamma-3, sequence (Q9Y6M4 whole entry, canonical isoform): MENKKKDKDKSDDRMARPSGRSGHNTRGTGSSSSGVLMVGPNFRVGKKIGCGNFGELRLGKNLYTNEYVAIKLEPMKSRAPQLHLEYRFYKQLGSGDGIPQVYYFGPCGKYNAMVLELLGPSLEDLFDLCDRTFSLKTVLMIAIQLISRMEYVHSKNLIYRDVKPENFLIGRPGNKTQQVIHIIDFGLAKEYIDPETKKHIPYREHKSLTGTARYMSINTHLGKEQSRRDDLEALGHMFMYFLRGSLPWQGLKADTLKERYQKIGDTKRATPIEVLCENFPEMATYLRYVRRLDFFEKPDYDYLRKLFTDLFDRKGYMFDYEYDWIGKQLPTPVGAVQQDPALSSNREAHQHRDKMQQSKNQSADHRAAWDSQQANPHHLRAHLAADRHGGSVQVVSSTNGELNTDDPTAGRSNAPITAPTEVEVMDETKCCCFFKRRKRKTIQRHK

[9] = molecular target: Phosphatidylinositol 4,5-bisphosphate 3-kinase catalytic subunit beta isoform (Homo sapiens, UniProt P42338); experiment: Inhibition of recombinant PI3Kbeta by luminescent kinase assay
Phosphatidylinositol 4,5-bisphosphate 3-kinase catalytic subunit beta isoform, sequence (P42338 whole entry, canonical isoform): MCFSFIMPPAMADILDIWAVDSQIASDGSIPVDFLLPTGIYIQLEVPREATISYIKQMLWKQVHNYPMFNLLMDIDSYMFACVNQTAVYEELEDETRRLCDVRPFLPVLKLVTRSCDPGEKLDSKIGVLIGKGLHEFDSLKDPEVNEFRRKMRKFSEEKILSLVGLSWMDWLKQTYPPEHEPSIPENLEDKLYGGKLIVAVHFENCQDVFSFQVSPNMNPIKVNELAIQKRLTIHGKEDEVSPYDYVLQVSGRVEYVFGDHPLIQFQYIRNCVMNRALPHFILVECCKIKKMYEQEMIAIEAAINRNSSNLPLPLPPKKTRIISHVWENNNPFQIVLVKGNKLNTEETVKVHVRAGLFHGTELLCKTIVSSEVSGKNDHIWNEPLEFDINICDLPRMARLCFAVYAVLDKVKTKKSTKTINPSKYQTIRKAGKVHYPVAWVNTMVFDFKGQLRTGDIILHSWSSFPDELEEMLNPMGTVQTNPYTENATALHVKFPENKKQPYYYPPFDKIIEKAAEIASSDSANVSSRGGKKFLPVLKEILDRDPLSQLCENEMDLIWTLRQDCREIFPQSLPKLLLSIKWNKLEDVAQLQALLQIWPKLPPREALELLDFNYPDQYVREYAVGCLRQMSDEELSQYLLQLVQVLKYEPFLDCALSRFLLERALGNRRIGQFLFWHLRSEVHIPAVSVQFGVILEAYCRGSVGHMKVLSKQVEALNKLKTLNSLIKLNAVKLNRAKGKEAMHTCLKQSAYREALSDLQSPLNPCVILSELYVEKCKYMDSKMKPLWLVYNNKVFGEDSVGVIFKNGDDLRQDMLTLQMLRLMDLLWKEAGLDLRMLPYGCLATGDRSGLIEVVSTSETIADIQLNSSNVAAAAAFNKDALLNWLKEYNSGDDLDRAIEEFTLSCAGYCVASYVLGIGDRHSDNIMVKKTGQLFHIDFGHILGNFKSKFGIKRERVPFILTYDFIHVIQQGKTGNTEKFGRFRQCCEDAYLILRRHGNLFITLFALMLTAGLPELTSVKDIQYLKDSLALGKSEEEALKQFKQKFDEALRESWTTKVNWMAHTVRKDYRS

[10] = molecular target: Tyrosine-protein kinase ZAP-70 (Homo sapiens, UniProt P43403); experiment: Inhibition of recombinant ZAP70
Tyrosine-protein kinase ZAP-70, sequence (P43403 whole entry): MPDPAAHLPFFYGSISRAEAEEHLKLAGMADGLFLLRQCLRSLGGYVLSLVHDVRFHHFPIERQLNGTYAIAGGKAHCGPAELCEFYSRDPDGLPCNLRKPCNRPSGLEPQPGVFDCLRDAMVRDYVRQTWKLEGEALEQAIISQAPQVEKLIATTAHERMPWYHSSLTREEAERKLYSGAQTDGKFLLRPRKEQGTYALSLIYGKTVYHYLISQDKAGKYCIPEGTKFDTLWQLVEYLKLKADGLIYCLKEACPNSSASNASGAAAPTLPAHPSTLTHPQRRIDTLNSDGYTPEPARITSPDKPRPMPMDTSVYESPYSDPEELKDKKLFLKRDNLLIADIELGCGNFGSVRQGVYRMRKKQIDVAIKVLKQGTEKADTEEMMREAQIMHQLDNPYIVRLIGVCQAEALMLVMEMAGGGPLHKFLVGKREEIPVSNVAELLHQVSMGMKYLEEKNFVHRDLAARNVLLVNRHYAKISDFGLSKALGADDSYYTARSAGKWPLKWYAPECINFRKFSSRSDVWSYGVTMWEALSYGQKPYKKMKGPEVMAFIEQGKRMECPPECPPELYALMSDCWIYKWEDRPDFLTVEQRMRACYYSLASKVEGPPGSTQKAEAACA
How it was run: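 Purified recombinant kinases were tested under optimized conditions with peptide substrates. ATP was set at each kinase's Km. Phosphorylation was read out by microfluidic mobility shift, and IC50 values were determined.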

BaF3 = experiment: Antiproliferative activity against mouse wild type BAF3 cells assessed as decrease in cell viability by luminescence-based assay
How it was run: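 IL-3-independent BaF3 or BaF3 Tel-TK cells were grown in RPMI-1640 with 10% FBS and seeded at 4250 cells/well in 384-well plates. Compound serially diluted in DMSO was pin-transferred, followed by 48 h at 37 °C, 5% CO2. Viability was read by Bright-Glo luciferase luminescence.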

[11] = molecular target: Phosphatidylinositol 4-kinase beta (Homo sapiens, UniProt Q9UBF8); experiment: Inhibition of PI4Kbeta by luminescent kinase assay
Phosphatidylinositol 4-kinase beta, sequence (Q9UBF8 whole entry): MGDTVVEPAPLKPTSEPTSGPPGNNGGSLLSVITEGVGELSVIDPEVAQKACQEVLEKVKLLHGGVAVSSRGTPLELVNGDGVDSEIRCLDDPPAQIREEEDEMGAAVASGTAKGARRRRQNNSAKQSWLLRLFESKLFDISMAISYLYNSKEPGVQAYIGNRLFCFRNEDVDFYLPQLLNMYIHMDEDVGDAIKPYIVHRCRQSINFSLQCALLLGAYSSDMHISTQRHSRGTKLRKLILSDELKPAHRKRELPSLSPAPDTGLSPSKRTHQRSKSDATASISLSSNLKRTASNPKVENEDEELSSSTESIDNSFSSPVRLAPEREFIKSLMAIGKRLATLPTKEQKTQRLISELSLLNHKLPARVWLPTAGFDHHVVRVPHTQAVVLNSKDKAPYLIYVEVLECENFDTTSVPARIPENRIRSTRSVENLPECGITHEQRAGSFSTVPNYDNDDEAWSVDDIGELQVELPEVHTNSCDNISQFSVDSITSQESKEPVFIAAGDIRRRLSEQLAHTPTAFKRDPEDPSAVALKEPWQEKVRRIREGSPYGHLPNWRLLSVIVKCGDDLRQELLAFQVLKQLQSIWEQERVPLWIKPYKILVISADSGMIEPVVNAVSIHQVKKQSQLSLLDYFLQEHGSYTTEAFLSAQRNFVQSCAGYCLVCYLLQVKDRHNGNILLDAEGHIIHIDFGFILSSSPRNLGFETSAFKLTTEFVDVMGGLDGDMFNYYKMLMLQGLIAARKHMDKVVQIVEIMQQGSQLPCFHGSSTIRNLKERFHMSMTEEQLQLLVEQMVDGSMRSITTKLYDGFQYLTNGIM

Rattus norvegicus [12] = experiment: Inhibition of FGFR autophosphorylation in RT112 tumor bearing nude rowett rat assessed as decrease in pFRS2 concentration at 4.25 mg/kg, po administered as a single dose by Western blot analysis; assay type: functional, organism-based; design: dose 4.25 mg/kg
How it was run: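 RT112 tumor-bearing nude Rowett rats (n = 4) received a single oral dose of monophosphate salt at 4.25 or 8.51 mg/kg free base. Tumors were collected at time points up to 24 h and lysed in Tris/Triton buffer with vanadate and protease inhibitors. Western blots were run for pFRS2(Tyr196) and pMAPK, with total FRS2, total MAPK or β-tubulin as loading controls.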

Rattus norvegicus [13] = experiment: Inhibition of FGFR autophosphorylation in RT112 tumor bearing nude rowett rat assessed as decrease in pFRS2 concentration at 8.51 mg/kg, po administered as a single dose after 16 hrs by Western blot analysis; assay type: functional, organism-based; design: dose 8.51 mg/kg
How it was run: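 RT112 subcutaneous xenografts in female nude Rowett rats (n = 4). Single oral gavage of the monophosphate salt at 4.25 or 8.51 mg/kg (free base equivalents) in acetic acid–acetate buffer pH 4.6/PEG300 (1:1). Tumors were collected at time points up to 24 h, frozen, homogenized and lysed. Western blots probed pFRS2(Tyr196) and pMAPK, with total FRS2, total MAPK or β-tubulin as loading controls.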

Tumour = experiment: Drug uptake in tumor of nude rowett rat bearing human RT112 cells at 8.51 mg/kg, po administered as a single dose after 3 hrs by LC-MS/MS analysis; assay type: ADME, organism-based, Neoplasm, RT-112; design: dose 8.51 mg/kg, route oral; conditions: in vivo
How it was run: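 Nude Rowett rats bearing subcutaneous RT112 tumors (n = 4) received a single gavage of monophosphate salt at 4.25 or 8.51 mg/kg free base in acetate buffer pH 4.6/PEG300. Tumors were collected at intervals after dosing, frozen and homogenized in an equal volume of ice-cold PBS. Compound levels were measured by LC-MS/MS (LOQ 3 ng/mL).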

With `CCN1CCN(c2ccc(Nc3cc(N(C)C(=O)Nc4c(Cl)c(OC)cc(OC)c4Cl)ncn3)cc2)CC1.O=P(O)(O)O` [INFIGRATINIB PHOSPHATE] the IC50 [1] was 300 nM, the IC50 [2] was 1100 nM and the half-life [3] was 6.7 h. It also gave a half-life [4] of 4.3 h, an AUC/dose (Plasma) of 0.18 µM·h and a Cmax [5] of 970 nM. The half-life [6] was 4.5 h, the IC50 (RT-112) was 5 nM and the IC50 [7] was over 10000 nM. For the same compound, the IC50 [8] was over 10000 nM, the IC50 [9] was over 9000 nM and the IC50 [10] was over 10000 nM. For the same compound, the IC50 (BaF3) was 1860 nM, the IC50 [11] was over 9000 nM and the inhibition (Rattus norvegicus [12]) was “Active”. The inhibition (Rattus norvegicus [13]) was “Active” and the Drug uptake (Tumour) was 1.96 nmol/g.
